Assay results: ChEMBL document CHEMBL1147412, “Synthesis and biological activity of new quinoxaline antibiotics of echinomycin analogues” (Bioorg Med Chem Lett, 2004)
In brackets after ≈: the same amount, converted by molar mass.

Legend:
[1] = system: B16; assay: Inhibitory activity against growth of B16 mouse melanoma cell line was determined by MTT assay; format: functional, cell-based
Method in brief: (§1)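 Exponentially growing cells seeded at 2 × 10^4 ~ 5 × 10^4 cells/well in RPMI-1640, drug-treated, then incubated 72 h. MTT (5 mg/mL stock) added, 4 h at 37 °C. Formazan dissolved in DMSO at rt, absorbance read at 540 nm. IC50 from plot of log drug concentration versus growth rate of treated cells.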

[2] = system: BeWo; assay: Inhibitory activity against growth of BeWO placental tumor cell line was determined by MTT assay; format: functional, cell-based; conditions: Homo sapiens; method in brief: as §1
[3] = system: HT-29; assay: Inhibitory activity against growth of HT-29 colon tumor cell line was determined by MTT assay; format: functional, cell-based; conditions: Homo sapiens; method in brief: as §1
[4] = system: HT-29; assay: Percentage of apoptotic HT-29 cells after 24 H treatment with 10 ug/mL concentration of compound; format: functional, Homo sapiens
Method in brief: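 HT-29 cells exposed to compound at 10 μg/mL for 24 h. Apoptotic cell percentage measured by flow cytometry (FACScan). Mean ± SEM of at least three separate experiments.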

[5] = system: PANC-1; assay: Inhibitory activity against growth of PANC-1 tumor cell line was determined by MTT assay; format: functional, cell-based; conditions: Homo sapiens; method in brief: as §1

Row | SMILES | IC50 [1] [µg/mL] | IC50 [2] [µg/mL] | IC50 [3] [µg/mL] | Apoptotic cells [4] [%] | IC50 [5] [µg/mL]
1 | CC(C)[C@H]1C(=O)OC[C@@H](NC(=O)c2cnc3ccccc3n2)C(=O)N[C@@H](C)C(=O)N(C)[C@H]2CSCSC[C@@H](C(=O)N1C)N(C)C(=O)[C@H](C)NC(=O)[C@H](NC(=O)c1cnc3ccccc3n1)COC(=O)[C@H](C(C)C)N(C)C2=O | 1.4 (≈ 1.27 µM) | 2.7 (≈ 2.45 µM) | 5 (≈ 4.54 µM) | 28.9 | 4 (≈ 3.63 µM)
2 | CC(C)[C@H]1C(=O)OC[C@@H](NC(=O)c2cnc3ccccc3n2)C(=O)N[C@@H](C)C(=O)N(C)[C@H]2CS(=O)(=O)CS(=O)(=O)C[C@@H](C(=O)N1C)N(C)C(=O)[C@H](C)NC(=O)[C@H](NC(=O)c1cnc3ccccc3n1)COC(=O)[C@H](C(C)C)N(C)C2=O | > 20 | > 20 | > 20 | – | > 20
3 | CC(C)[C@@H]1NC(=O)[C@@H]2CSCSC[C@H](NC(=O)[C@H](C)NC(=O)[C@H](NC(=O)c3cnc4ccccc4n3)COC1=O)C(=O)N[C@@H](C(C)C)C(=O)OC[C@@H](NC(=O)c1cnc3ccccc3n1)C(=O)N[C@@H](C)C(=O)N2 | > 20 | > 20 | > 20 | – | > 20
4 | CS[C@H]1SC[C@H]2C(=O)N(C)[C@@H](C(C)C)C(=O)OC[C@@H](NC(=O)c3cnc4ccccc4n3)C(=O)N[C@@H](C)C(=O)N(C)[C@@H]1C(=O)N(C)[C@@H](C(C)C)C(=O)OC[C@@H](NC(=O)c1cnc3ccccc3n1)C(=O)N[C@@H](C)C(=O)N2C [ECHINOMYCIN] | 0.4 (≈ 0.363 µM) | 1 (≈ 0.908 µM) | 2.2 (≈ 2 µM) | 47.5 | 1.8 (≈ 1.63 µM)
5 | CC(C)[C@H]1C(=O)OC[C@@H](NC(=O)c2cnc3ccccc3n2)C(=O)N[C@@H](C)C(=O)N(C)[C@H]2CSC[S+]([O-])C[C@@H](C(=O)N1C)N(C)C(=O)[C@H](C)NC(=O)[C@H](NC(=O)c1cnc3ccccc3n1)COC(=O)[C@H](C(C)C)N(C)C2=O (stereo not given in full) | > 20 | > 20 | > 20 | – | > 20
6 | CC(C)[C@@H]1NC(=O)[C@@H]2CS(=O)(=O)CS(=O)(=O)C[C@H](NC(=O)[C@H](C)NC(=O)[C@H](NC(=O)c3cnc4ccccc4n3)COC1=O)C(=O)N[C@@H](C(C)C)C(=O)OC[C@@H](NC(=O)c1cnc3ccccc3n1)C(=O)N[C@@H](C)C(=O)N2 | > 20 | > 20 | > 20 | – | > 20
7 | CC(C)[C@H]1C(=O)OC[C@@H](NC(=O)c2cnc3ccccc3n2)C(=O)N[C@@H](C)C(=O)N(C)[C@H]2C[S+]([O-])C[S+]([O-])C[C@@H](C(=O)N1C)N(C)C(=O)[C@H](C)NC(=O)[C@H](NC(=O)c1cnc3ccccc3n1)COC(=O)[C@H](C(C)C)N(C)C2=O (stereo not given in full) | > 20 | > 20 | > 20 | – | > 20
